≈ marks a conversion by molar mass, not a printed value.
test system: not listed separately; assay: Toxicity against Brine shrimp nauplii after 24 hrs; assay type: organism-based; settings: artemia salina, in vivo; read-out: ED50
In short: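 Artemia salina nauplii hatched 38 h in sterile brine (sea salt 38 g/L, pH 8.5) under aeration; 10 nauplii per vial exposed to graded compound concentrations in 5 mL final volume, 37 °C, 24 h under incandescent light. Survivors counted; percent lethality versus vehicle-treated controls; ED50 from probit analysis; podophyllotoxin positive control.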

Row | SMILES | LC50 at 24 h [µg/mL]
1 | C=CCOc1ccc(/C=C/C(=O)c2ccccc2NC(=O)NS(=O)(=O)c2ccc(C)cc2)cc1 | 6.11 (≈ 12.8 µM)
2 | Cc1ccc(S(=O)(=O)NC(=O)Nc2ccccc2C(=O)/C=C/c2ccncc2)cc1 | 16.8 (≈ 39.9 µM)
3 | Cc1ccc(S(=O)(=O)NC(=O)Nc2ccccc2C(=O)/C=C/c2ccc(Cl)cc2)cc1 | 6.92 (≈ 15.2 µM)

test system: Bacillus subtilis; assay: Antibacterial activity against Bacillus subtilis NCIM 2063 after 24 hrs by agar well diffusion assay; assay type: functional; settings: NCIM 2063, 24 h
In short: (§1)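 Agar well diffusion per NCCLS; NCIM standard strains. Nutrient agar seeded with 0.1 mL bacterial suspension in sterile 0.85% saline at 10⁵ CFU/mL. Plates in triplicate, 37 0.5 °C, 24 h. MIC taken as lowest concentration giving complete growth inhibition.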

Row | SMILES | MIC [µg/mL]
4 | C=CCOc1ccc(/C=C/C(=O)c2ccccc2NC(=O)NS(=O)(=O)c2ccc(C)cc2)cc1 | 32 (≈ 67.1 µM)
5 | Cc1ccc(S(=O)(=O)NC(=O)Nc2ccccc2C(=O)/C=C/c2ccncc2)cc1 | 128 (≈ 304 µM)
6 | Cc1ccc(S(=O)(=O)NC(=O)Nc2ccccc2C(=O)/C=C/c2ccc(Cl)cc2)cc1 | 32 (≈ 70.3 µM)

test system: Staphylococcus aureus; assay: Antibacterial activity against Staphylococcus aureus NCIM 2079 after 24 hrs by agar well diffusion assay; assay type: functional; settings: NCIM 2079, 24 h; in short: as §1

Row | SMILES | MIC [µg/mL]
7 | C=CCOc1ccc(/C=C/C(=O)c2ccccc2NC(=O)NS(=O)(=O)c2ccc(C)cc2)cc1 | 16 (≈ 33.6 µM)
8 | Cc1ccc(S(=O)(=O)NC(=O)Nc2ccccc2C(=O)/C=C/c2ccncc2)cc1 | 64 (≈ 152 µM)
9 | Cc1ccc(S(=O)(=O)NC(=O)Nc2ccccc2C(=O)/C=C/c2ccc(Cl)cc2)cc1 | 32 (≈ 70.3 µM)

test system: Micrococcus luteus; assay: Antibacterial activity against Micrococcus luteus NCIM 2155 after 24 hrs by agar well diffusion assay; assay type: functional; settings: NCIM 2155, 24 h; in short: as §1

Row | SMILES | MIC [µg/mL]
10 | C=CCOc1ccc(/C=C/C(=O)c2ccccc2NC(=O)NS(=O)(=O)c2ccc(C)cc2)cc1 | 32 (≈ 67.1 µM)
11 | Cc1ccc(S(=O)(=O)NC(=O)Nc2ccccc2C(=O)/C=C/c2ccncc2)cc1 | 64 (≈ 152 µM)
12 | Cc1ccc(S(=O)(=O)NC(=O)Nc2ccccc2C(=O)/C=C/c2ccc(Cl)cc2)cc1 | 64 (≈ 141 µM)

test system: Pseudomonas aeruginosa; assay: Antibacterial activity against Pseudomonas aeruginosa NCIM 2036 after 24 hrs by agar well diffusion assay; assay type: functional; settings: NCIM 2036, 24 h; in short: as §1

Row | SMILES | MIC [µg/mL]
13 | C=CCOc1ccc(/C=C/C(=O)c2ccccc2NC(=O)NS(=O)(=O)c2ccc(C)cc2)cc1 | 16 (≈ 33.6 µM)
14 | Cc1ccc(S(=O)(=O)NC(=O)Nc2ccccc2C(=O)/C=C/c2ccncc2)cc1 | 128 (≈ 304 µM)
15 | Cc1ccc(S(=O)(=O)NC(=O)Nc2ccccc2C(=O)/C=C/c2ccc(Cl)cc2)cc1 | 32 (≈ 70.3 µM)

test system: Klebsiella pneumoniae; assay: Antibacterial activity against Klebsiella pneumoniae NCIM 5082 after 24 hrs by agar well diffusion assay; assay type: functional; settings: NCIM 5082, 24 h; in short: as §1

Row | SMILES | MIC [µg/mL]
16 | C=CCOc1ccc(/C=C/C(=O)c2ccccc2NC(=O)NS(=O)(=O)c2ccc(C)cc2)cc1 | 16 (≈ 33.6 µM)
17 | Cc1ccc(S(=O)(=O)NC(=O)Nc2ccccc2C(=O)/C=C/c2ccncc2)cc1 | 64 (≈ 152 µM)
18 | Cc1ccc(S(=O)(=O)NC(=O)Nc2ccccc2C(=O)/C=C/c2ccc(Cl)cc2)cc1 | 64 (≈ 141 µM)

test system: Escherichia coli; assay: Antibacterial activity against Escherichia coli NCIM 2065 after 24 hrs by agar well diffusion assay; assay type: functional; settings: NCIM 2065, 24 h; in short: as §1

Row | SMILES | MIC [µg/mL]
19 | C=CCOc1ccc(/C=C/C(=O)c2ccccc2NC(=O)NS(=O)(=O)c2ccc(C)cc2)cc1 | 32 (≈ 67.1 µM)
20 | Cc1ccc(S(=O)(=O)NC(=O)Nc2ccccc2C(=O)/C=C/c2ccncc2)cc1 | 64 (≈ 152 µM)
21 | Cc1ccc(S(=O)(=O)NC(=O)Nc2ccccc2C(=O)/C=C/c2ccc(Cl)cc2)cc1 | 32 (≈ 70.3 µM)

test system: Proteus vulgaris; assay: Antibacterial activity against Proteus vulgaris NCIM 2813 after 24 hrs by agar well diffusion assay; assay type: functional; settings: NCIM 2813, 24 h; in short: as §1

Row | SMILES | MIC [µg/mL]
22 | C=CCOc1ccc(/C=C/C(=O)c2ccccc2NC(=O)NS(=O)(=O)c2ccc(C)cc2)cc1 | 16 (≈ 33.6 µM)
23 | Cc1ccc(S(=O)(=O)NC(=O)Nc2ccccc2C(=O)/C=C/c2ccncc2)cc1 | 64 (≈ 152 µM)
24 | Cc1ccc(S(=O)(=O)NC(=O)Nc2ccccc2C(=O)/C=C/c2ccc(Cl)cc2)cc1 | 64 (≈ 141 µM)

test system: Candida albicans; assay: Antifungal activity against Candida albicans NCIM 3102 after 48 hrs by agar well diffusion assay; assay type: functional; settings: NCIM 3102, 48 h
In short: (§2)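 Fungal spore suspensions in sterile distilled water set to final 10⁶ CFU/mL; 0.1 mL spread on Potato-Dextrose-Agar. NCCLS agar well diffusion with NCIM standard strains: 6 mm wells given 0.1 mL compound diluted in 1% DMSO, final 16 to 512 µg/mL. Triplicate plates held 48 h at 28 0.2 °C. MIC is lowest concentration fully inhibiting growth.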

Row | SMILES | MIC [µg/mL]
25 | C=CCOc1ccc(/C=C/C(=O)c2ccccc2NC(=O)NS(=O)(=O)c2ccc(C)cc2)cc1 | 16 (≈ 33.6 µM)
26 | Cc1ccc(S(=O)(=O)NC(=O)Nc2ccccc2C(=O)/C=C/c2ccncc2)cc1 | 64 (≈ 152 µM)
27 | Cc1ccc(S(=O)(=O)NC(=O)Nc2ccccc2C(=O)/C=C/c2ccc(Cl)cc2)cc1 | 64 (≈ 141 µM)

test system: Aspergillus niger; assay: Antifungal activity against Aspergillus niger NCIM 548 after 48 hrs by agar well diffusion assay; assay type: functional; settings: NCIM 548, 48 h; in short: as §2

Row | SMILES | MIC [µg/mL]
28 | C=CCOc1ccc(/C=C/C(=O)c2ccccc2NC(=O)NS(=O)(=O)c2ccc(C)cc2)cc1 | 16 (≈ 33.6 µM)
29 | Cc1ccc(S(=O)(=O)NC(=O)Nc2ccccc2C(=O)/C=C/c2ccncc2)cc1 | 64 (≈ 152 µM)
30 | Cc1ccc(S(=O)(=O)NC(=O)Nc2ccccc2C(=O)/C=C/c2ccc(Cl)cc2)cc1 | 64 (≈ 141 µM)

test system: Aspergillus oryzae; assay: Antifungal activity against Aspergillus oryzae NCIM 643 after 48 hrs by agar well diffusion assay; assay type: functional; settings: NCIM 643, 48 h; in short: as §2

Row | SMILES | MIC [µg/mL]
31 | C=CCOc1ccc(/C=C/C(=O)c2ccccc2NC(=O)NS(=O)(=O)c2ccc(C)cc2)cc1 | 16 (≈ 33.6 µM)
32 | Cc1ccc(S(=O)(=O)NC(=O)Nc2ccccc2C(=O)/C=C/c2ccncc2)cc1 | 64 (≈ 152 µM)
33 | Cc1ccc(S(=O)(=O)NC(=O)Nc2ccccc2C(=O)/C=C/c2ccc(Cl)cc2)cc1 | 64 (≈ 141 µM)

test system: Penicillium chrysogenum; assay: Antifungal activity against Penicillium chrysogenum NCIM 738 after 48 hrs by agar well diffusion assay; assay type: functional; settings: NCIM 738, 48 h; in short: as §2

Row | SMILES | MIC [µg/mL]
34 | C=CCOc1ccc(/C=C/C(=O)c2ccccc2NC(=O)NS(=O)(=O)c2ccc(C)cc2)cc1 | 16 (≈ 33.6 µM)
35 | Cc1ccc(S(=O)(=O)NC(=O)Nc2ccccc2C(=O)/C=C/c2ccncc2)cc1 | 64 (≈ 152 µM)
36 | Cc1ccc(S(=O)(=O)NC(=O)Nc2ccccc2C(=O)/C=C/c2ccc(Cl)cc2)cc1 | 64 (≈ 141 µM)

test system: Bacillus pumilus; assay: Antibacterial activity against Bacillus pumilus NCIM 2327 after 24 hrs by agar well diffusion assay; settings: NCIM 2327, 24 h

Row | SMILES | MIC [µg/mL]
37 | C=CCOc1ccc(/C=C/C(=O)c2ccccc2NC(=O)NS(=O)(=O)c2ccc(C)cc2)cc1 | 16 (≈ 33.6 µM)
38 | Cc1ccc(S(=O)(=O)NC(=O)Nc2ccccc2C(=O)/C=C/c2ccncc2)cc1 | 64 (≈ 152 µM)
39 | Cc1ccc(S(=O)(=O)NC(=O)Nc2ccccc2C(=O)/C=C/c2ccc(Cl)cc2)cc1 | 32 (≈ 70.3 µM)

Source: ChEMBL document CHEMBL1938268, “Synthesis, characterization and in vitro biological evaluation of some novel diarylsulfonylureas as potential cytotoxic and antimicrobial agents” (Bioorg Med Chem Lett, 2012)
